The target in experiment [1] is T1, Protein lin-28 homolog A (Homo sapiens) (UniProt Q9H9Z2).
T1 sequence (whole entry): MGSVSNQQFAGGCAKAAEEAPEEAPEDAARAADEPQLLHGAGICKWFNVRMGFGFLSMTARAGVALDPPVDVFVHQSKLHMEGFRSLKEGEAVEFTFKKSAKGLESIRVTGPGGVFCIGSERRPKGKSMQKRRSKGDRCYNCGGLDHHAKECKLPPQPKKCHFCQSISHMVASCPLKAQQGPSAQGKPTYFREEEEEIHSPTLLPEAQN
Nature of the experiment: Inhibition of Cy5-preE-let-7g binding to recombinant human N-terminal His6-tagged Lin28a expressed in Escherichia coli Rosetta2 (DE3) pLysS at 15 uM measured after 30 to 60 mins by electrophoretic mobility shift assay relative to control.

The target in experiment [2] is T2, Protein lin-28 homolog A/B (Homo sapiens) (UniProt Q6ZN17+Q9H9Z2). Nature of the experiment: Inhibition of Lin28a/Lin28b in human JAR cells assessed as increase in mature let-7a level at 5 to 10 uM after 20 hrs by TRIzol dye based qRT-PCR analysis. The experiment is classed as cell-based. In a few lines: (§1)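 JAR cells (express Lin28a and Lin28b) exposed to compound for 20 h; miRNA levels quantified with U6 snRNA as endogenous control; three or more biological replicates, standard deviation, paired two-tailed t test.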
T2 sequence (Q6ZN17 whole entry, looked up, one chain of several): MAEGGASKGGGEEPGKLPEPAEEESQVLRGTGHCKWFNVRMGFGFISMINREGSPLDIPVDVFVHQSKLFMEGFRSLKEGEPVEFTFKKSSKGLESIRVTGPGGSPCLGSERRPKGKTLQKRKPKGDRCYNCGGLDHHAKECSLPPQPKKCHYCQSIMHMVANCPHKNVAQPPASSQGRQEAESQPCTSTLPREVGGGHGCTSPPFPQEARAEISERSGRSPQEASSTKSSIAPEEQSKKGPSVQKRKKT
On the technique in general: Quantitative PCR measures a nucleic acid by following its amplification.

Experiment [3] deals with T2, Protein lin-28 homolog A/B (Homo sapiens). As to the kind of experiment: Inhibition of Lin28a/Lin28b in human JAR cells assessed as increase in mature let-7g level at 5 to 10 uM after 20 hrs by TRIzol dye based qRT-PCR analysis. The experiment is classed as cell-based. In a few lines: as §1
Experiment [4] shares this target. Nature of the experiment: Inhibition of Lin28a/Lin28b in human JAR cells assessed as reduction in HMGA2 expression at 5 to 10 uM after 24 hrs by Western blot analysis. The experiment is classed as cell-based. An outline of the steps: (§2)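 Endogenous let-7 target proteins (HMGA2, IMP1, Ras, Lin28a) detected by Western blot in JAR or PA-1 cells after 24 h compound treatment.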
(In general: In western blotting, separated proteins are transferred to a membrane and probed.)

Experiment [5] shares this target. As to the kind of experiment: Inhibition of Lin28a/Lin28b in human JAR cells assessed as reduction in IMP1 expression at 5 to 10 uM after 24 hrs by Western blot analysis. The experiment is classed as cell-based. In a few lines:
as §2

Experiment [6] has the same target. Nature of the experiment: Inhibition of Lin28a/Lin28b in human JAR cells assessed as reduction in Ras expression at 5 to 10 uM after 24 hrs by Western blot analysis. In kind it is cell-based. An outline of the steps: as §2
Experiment [7] has the same target. As to the kind of experiment: Inhibition of Lin28a/Lin28b in human JAR cells assessed as reduction in Lin28a expression at 5 to 10 uM after 24 hrs by Western blot analysis. In kind it is cell-based. In a few lines:
as §2

Experiment [8] has the same target. As to the kind of experiment: Inhibition of Lin28a/Lin28b in human paclitaxel-resistant JAR cells assessed as potentiation of paclitaxel induced cytotoxicity at 40 uM pretreated for 30 hrs followed by paclitaxel addition and measured after 72 hrs by WTS assay. An outline of the steps: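 Paclitaxel-resistant JAR persister cells, enriched by cytotoxic paclitaxel exposure and regrowth without drug. Cells pretreated 30 h with compound, then given paclitaxel for 72 h without compound; WST viability used to derive the paclitaxel IC50.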

Experiment [9] shares this target. Nature of the experiment: Inhibition of Lin28a/Lin28b in human paclitaxel-resistant JAR cells assessed as reduction in IMP1 expression at 40 uM measured after 24 hrs by Western blot analysis.
The target is the same in experiment [10]. As to the kind of experiment: Inhibition of Lin28a/Lin28b in human paclitaxel-resistant JAR cells assessed as reduction in MDR1 expression at 40 uM measured after 30 hrs by Western blot analysis.
Another experiment deals with T3, Protein lin-28 homolog A (Homo sapiens, UniProt Q9H9Z2).
T3 sequence (Q9H9Z2 whole entry): T1 sequence (whole entry)
As to the kind of experiment: Inhibition of Cy5-preE-let-7g binding to recombinant human N-terminal His6-tagged Lin28a expressed in Escherichia coli Rosetta2 (DE3) pLysS measured after 30 to 60 mins by electrophoretic mobility shift assay. On the technique in general: In EMSA bound probe runs differently from free probe, usually more slowly.

pIC50: −log10 of the molar value. The source made the active and inactive calls. The rule behind the calls is not given here.

In the case of `COc1cccc(Nc2[nH]c3c(Cl)ccc(Cl)c3c(=O)c2C(N)=O)c1`, the inhibition in experiment [1] came out at 14%. Also, the outcome in [2] and in [3] was Active. The inhibition entry in [4], in [5], in experiment [6] and in experiment [7] was “inactive” throughout.

As to `CC1(C)Oc2cc(N3CCN(C(=O)OCc4ccccc4)CC3)c([N+](=O)[O-])cc2-c2c1cnn2-c1ccc(C(=O)O)cc1`, the inhibition entry in experiment [8], in experiment [9] and in experiment [10] was “Active” each time.

`NC(=O)c1c(Nc2ccc(Cl)cc2Cl)[nH]c2c(Cl)c(Cl)ccc2c1=O`: on Protein lin-28 homolog A, the pIC50 was 4.96.

On to `NC(=O)c1c(Nc2ccc(F)cc2)[nH]c2c(Cl)ccc(Cl)c2c1=O`, for which the inhibition in [1] was 40%.

Usually inhibition stands for the percentage by which the read-out fell short of the control. In general, pIC50 refers to the IC50 on a negative log10 scale, so that one unit is a factor of ten.

Source of the values: ChEMBL document CHEMBL4325922, “Restoring Let-7 microRNA Biogenesis Using a Small-Molecule Inhibitor of the Protein-RNA Interaction” (ACS Med Chem Lett, 2018).
